Published values gathered from unrelated publications.
Target: SNF-related serine/threonine-protein kinase (SNRK, Homo sapiens, UniProt Q9NRH2)
Residues used in one study (Q9NRH2 1-765): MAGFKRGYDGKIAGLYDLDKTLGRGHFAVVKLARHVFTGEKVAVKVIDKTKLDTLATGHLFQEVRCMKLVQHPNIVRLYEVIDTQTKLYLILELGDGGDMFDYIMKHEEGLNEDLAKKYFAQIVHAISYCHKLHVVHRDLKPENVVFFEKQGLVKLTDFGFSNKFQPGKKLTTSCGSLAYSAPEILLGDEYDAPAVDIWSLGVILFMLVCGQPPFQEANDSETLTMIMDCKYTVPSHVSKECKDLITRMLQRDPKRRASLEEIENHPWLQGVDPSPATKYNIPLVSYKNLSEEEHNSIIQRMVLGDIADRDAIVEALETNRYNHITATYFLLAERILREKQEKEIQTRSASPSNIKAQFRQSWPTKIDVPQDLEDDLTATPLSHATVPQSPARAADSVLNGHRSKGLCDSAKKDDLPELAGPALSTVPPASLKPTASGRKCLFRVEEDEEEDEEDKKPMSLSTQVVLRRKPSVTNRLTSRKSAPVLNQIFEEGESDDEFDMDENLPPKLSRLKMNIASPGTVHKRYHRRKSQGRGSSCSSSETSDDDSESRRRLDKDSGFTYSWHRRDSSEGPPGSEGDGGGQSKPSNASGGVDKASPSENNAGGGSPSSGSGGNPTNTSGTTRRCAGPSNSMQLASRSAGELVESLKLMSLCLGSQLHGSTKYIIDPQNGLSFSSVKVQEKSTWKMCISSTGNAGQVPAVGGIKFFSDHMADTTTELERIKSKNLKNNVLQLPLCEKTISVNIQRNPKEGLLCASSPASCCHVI

| Compound | read-out | method | tested at | remaining binding [%] |
| --- | --- | --- | --- | --- |
| CS(=O)(=O)N1CCCC(NC(=O)[C@H](CCC2CCCCC2)NC(=O)c2ccc(CNc3ncnc4c3nnn4-c3ccccc3)cc2)C1 (stereo partly shown) | cell-free assay | competition with immobilised ligand | 0.1 µM | 81 |
| C=CC(=O)N1CCC(C(=O)NCC(=O)N2CCN(c3nc(-c4cnc(N)nc4C(F)F)nc(N4CCOCC4)n3)CC2)CC1 | binding | competition with immobilised ligand | 1 µM | 99 |
| O=C(NCCCN1CCOCC1)c1ccc(Nc2nccc(-c3cc4ccccc4s3)n2)cc1 | binding | competition with immobilised ligand | 1 µM | 99 |
| N[C@H]1CCN(c2nccc(-c3cnn4ncccc34)n2)C1 | binding |  | 1 µM | 100 |
| O=C(Nc1cccnn1)N1CCC(=Cc2cccc(Oc3ccc(C(F)(F)F)cn3)c2)CC1 | cell-free assay | competition with immobilised ligand | 1 µM | 100 |
| COc1cnc(Nc2cccc(S(N)(=O)=O)c2)nc1N1CCN(c2ccccc2)C(=O)C1 | binding | competition with immobilised ligand | 1 µM | 85 |
| CO[C@@H](C)c1c(Nc2ccc([C@H](N(C)C(=O)C3CCS(=O)(=O)CC3)C(F)(F)F)cc2)cnc2cc(Cl)nn12 | cell-free assay | competition with immobilised ligand | 1 µM | 100 |
| CN(c1nccc(-c2cnn3ncccc23)n1)C1CC1 | binding |  | 1 µM | 100 |
| O=C(c1ccc(Nc2ncc(Cl)c(-c3ccc(Cl)s3)n2)cc1)N1CCC(N2CCCC2)CC1 | binding | competition with immobilised ligand | 1 µM | 87 |
| COc1ccc2c(c1)O[C@@H](c1ccc(OC)c(OC)c1)C[C@H]2NC(=O)C1(c2ccc3c(c2)OC(F)(F)O3)CC1 | cell-free assay | competition with immobilised ligand | 1 µM | 90 |
| CN(C)c1nccc(-c2cnn3ncccc23)n1 | binding |  | 1 µM | 100 |
| Nc1ncc2c(n1)-c1c([nH]c3ccc(C#CC4CC4)cc13)CCCC2 | binding | competition with immobilised ligand | 1 µM | 88 |
| C[C@@H]1CCN(c2nccc(-c3cnn4ncccc34)n2)C1 | binding |  | 1 µM | 92 |
| C[C@@H](c1ccc(-n2cnc3c(N)ncnc32)cc1)N1CCc2nn(C)c(Cc3ccccc3)c2C1=O | binding | competition with immobilised ligand | 0.1 µM | 98 |
| O=C(NCC1CCOCC1)c1n[nH]cc1NC(=O)c1c(F)cccc1F | binding | competition with immobilised ligand | 1 µM | 84 |
| CC(=O)N1CCC(c2ccc(C(=O)NC(=N)N)cc2C(F)(F)F)CC1 | cell-free assay | competition with immobilised ligand | 1 µM | 100 |
| CN(C)c1nccc(-c2cnc3ncccn23)n1 | binding |  | 1 µM | 91 |
| Cc1cnc(Nc2ccc(C(=O)N3CCC(N4CCCC4)CC3)cc2)nc1-c1cc2ccccc2s1 | binding | competition with immobilised ligand | 1 µM | 100 |
| c1cnn2ncc(-c3ccnc(N4CCC45COC5)n3)c2c1 | binding |  | 1 µM | 67 |
| c1cncc(-c2cccc(Nc3nccc(NC4CCCCC4)n3)c2)c1 | binding | competition with immobilised ligand | 10 µM | 69 |
| COc1cc(-c2cn(C3CCc4c(F)cccc4N(CC(F)(F)F)C3=O)nn2)ccc1-n1cnc(C)c1 (stereo not shown) | cell-free assay | competition with immobilised ligand | 1 µM | 100 |
| F[C@@H]1CCN(c2nccc(-c3cnn4ncccc34)n2)C1 | binding |  | 1 µM | 100 |
